Only some compounds are listed: those with a hit (about 3.5% of all), similar ones and a draw of the others.
RGS4 act: RGS4 potentiation or activation; B-score at 10 µM; 310,000 tested, 0.92% active; AID 463111; HEK293 M3R/inducible RGS4, carbachol calcium flux Fluo4; active compounds read low;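 active means B-score of the integrated calcium signal more than 4 SD below the library mean, with starting fluorescence not abnormally high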;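 further: negative B-score means reduced calcium response which marks RGS4 activation or potentiation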
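System: HEK293 FlpIn-TREx cells, stable M3R, doxycycline-inducible RGS4. Timing: overnight RGS4 induction, 30 min dye load 37 °C, 20 min compound RT. Also added: carbachol, ECmax concentration. Measured by: Fluo4 fluorescence kinetic imaging of calcium. Evaluation: integrated calcium ratio converted to B score.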
RGS4 inh: inhibitors of human RGS4; P49798; HEK293 M3R/RGS4 inducible, Fluo-4 calcium flux; active compounds read high; triggered by carbachol at its EC20; B-score at 10 µM; 310,000 tested, 0.45% active;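 active means B-score, a plate-corrected calcium signal, over three deviations above library mean, with baseline fluorescence within five deviations of library mean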;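 further: RGS4 expression induced by doxycycline in cells with stable M3 receptor; B-score is computed from the integrated fluorescence ratio over baseline after carbachol; higher B-score means a larger calcium signal and so more RGS4 inhibition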
Target sequence (P49798 whole entry, looked up): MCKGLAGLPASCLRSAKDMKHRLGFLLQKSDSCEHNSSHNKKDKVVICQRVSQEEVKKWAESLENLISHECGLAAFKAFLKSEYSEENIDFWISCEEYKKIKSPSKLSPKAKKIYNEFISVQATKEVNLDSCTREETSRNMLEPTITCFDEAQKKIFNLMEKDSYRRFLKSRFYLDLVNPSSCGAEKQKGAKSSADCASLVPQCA
MrgX1 antag: human MrgX1 receptor antagonism, primary screen. MRGX1-HEK293 calcium flux, Fluo-4, BAM8-22 antagonism; active compounds read low. B-score at 10 µM. AID 588676. Q96LB2. 310,000 tested, 1.3% active;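 active means calcium-response B-score plate-corrected more than 3 library SD below zero, starting fluorescence within 5 deviations, no agonist response on first addition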;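 further: peak minus trough fluorescence over baseline after final BAM8-22 challenge near maximal dose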
Target sequence (Q96LB2 whole entry, looked up): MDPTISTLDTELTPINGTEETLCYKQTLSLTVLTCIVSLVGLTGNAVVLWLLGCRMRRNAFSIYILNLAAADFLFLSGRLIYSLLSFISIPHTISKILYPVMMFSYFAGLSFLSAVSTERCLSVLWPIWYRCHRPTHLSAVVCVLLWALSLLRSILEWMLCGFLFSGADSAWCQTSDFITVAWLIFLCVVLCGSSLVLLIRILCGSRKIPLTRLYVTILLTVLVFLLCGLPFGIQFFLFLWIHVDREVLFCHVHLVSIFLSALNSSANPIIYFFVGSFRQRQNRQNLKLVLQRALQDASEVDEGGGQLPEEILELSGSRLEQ
MrgX1 ag: agonists of human MrgX1 receptor; Q96LB2; MrgX1-HEK293 cells, Fluo-4 calcium fluorescence, agonist mode; active compounds read high; B-score at 10 µM; 310,000 tested, 0.44% active; AID 588627;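 active means calcium response B-score plate-corrected fluorescence ratio at least 3 library SD, with starting fluorescence B-score inside 5 SD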
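Assay system: stable human MrgX1 HEK293 cell line. Quantity: 15,000 cells per well. Schedule: cells plated overnight, dye loaded 0.5 h 37 °C, 0.5 h room temperature. Detection: Fluo-4 NW calcium-flux fluorescence, kinetic read. Read-out basis: peak-minus-minimum fluorescence over baseline, converted to B scores. Control set: positive and negative control wells on each plate.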
MrgX1 PAM: allosterically activates human MrgX1 receptor signaling. Q96LB2. AID 588675. MrgX1-HEK293, Fluo-4 calcium flux, FDSS; active compounds read high. 310,000 tested, 0.63% active. B-score at 10 µM;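 active means plate-corrected calcium response at least 3 library SD above typical, normal starting fluorescence, not activating the receptor alone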;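 further: compound read alongside a low EC10 to EC30 dose of BAM8-22 agonist; peak minus trough fluorescence over baseline measured at the second addition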
RGS4 act valid: confirmation of RGS4 activators. 1,100 tested, 89% active. shares compounds with RGS4 act. AID 602282. HEK293 M3R/RGS4 inducible, carbachol calcium flux Fluo4. inhibition, % at 10 µM;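 active means inhibition above 3 SD of the buffer control wells, cut at about 41% in these data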;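 further: signal is the integrated peak-minus-minimum Fluo4 fluorescence over baseline ratio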
RGS4 act ctr: activity in cells without induced RGS4 expression; shares compounds with RGS4 act; HEK293 M3R non-induced RGS4, Fluo4 calcium flux; after carbachol challenge at its EC90; inhibition, % at 10 µM; 1,100 tested, 82% active;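 active means inhibition exceeding 3 SD of buffer-only control wells, cut at about 26% in these data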;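 further: percent drop in integrated peak-minus-baseline over baseline Fluo4 ratio after carbachol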
Numbers stand for hits; . = inactive; / = not tested or not shown.

SMILES | RGS4 act | RGS4 inh | MrgX1 antag | MrgX1 ag | MrgX1 PAM | RGS4 act valid | RGS4 act ctr
Cc1ccnc2c(N3C(=O)C4C5C=CC(C5)C4(C)C3=O)cccc12 (configuration not stated) | . | . | . | . | . | / | /
Cc1ccc(N2C(=O)C(O)(C(F)(F)F)C3=C2CC(C)(C)CC3=O)cc1C (configuration not stated) | . | . | . | . | . | / | /
CNc1nc(-c2ccccc2)[n+](-c2ccc(C)cc2)s1 | -14 | . | . | . | . | 97 | 93
COc1cc(C(=O)Oc2cccc(Nc3ncnc4ccccc34)c2)cc(OC)c1OC | -12 | . | . | . | . | 92 | 80
COC(=O)c1ccc(CN2CCC(CO)(Cc3ccccc3Cl)CC2)cc1 | -7.8 | . | . | . | . | 92 | 60
Cc1csc(NC(=O)c2sc3nc(-c4cccs4)ccc3c2N)n1 | -8.9 | . | . | 93 | . | 88 | 83
O=C(NC1CCCC1)c1cc2nc(-c3ccccc3)cc(-c3ccccc3)n2n1 | -7.7 | . | . | . | . | 82 | 84
Cc1cccc2cc3c(N)c(C(=O)Nc4ccc(N5CCOCC5)cc4)sc3nc12 | -11 | . | -5.4 | . | . | 92 | 74
COC(=O)c1cc(=O)n(Cc2ccc(OC)c(OC)c2)c(=Nc2ccc(F)cc2)s1 | . | . | . | . | . | / | /
COc1cc(CN2CCN(C(c3ccccc3)c3ccccc3)CC2)cc(OC)c1OC | -8.9 | . | . | . | . | 86 | 30
C=C(C)CSc1nc2sc3c(c2c(=O)n1C1CCCCC1)CCN(C)C3 | -7.8 | . | . | . | . | 93 | 86
Cc1ccc(-c2csc(=Nc3cccnc3)n2CCCn2ccnc2)cc1C | -8.8 | . | . | . | . | 92 | 93
COc1ccc2nc3c(cc2c1)c(NC(=O)c1cccs1)nn3CC(C)C | -8.47 | . | . | . | . | 86.0 | 60.8
C(#CCN1CCCC1)CC(c1ccccc1)c1ccccc1 | -13 | . | . | . | . | 92 | 93
O=C(NCc1ccc2c(c1)OCO2)c1ccc2c(c1)N(Cc1c(F)cccc1Cl)C(=O)CS2 | -7.7 | . | . | . | . | 93 | 60
COc1ccc(/C=N/NC(=O)c2ccccc2OCc2ccccc2)c(OC)c1 | -11 | . | . | . | . | 94 | 76
COC(CNC(=O)CCc1c(C)nc2c(c(C)nn2-c2ccc(C)cc2)c1C)OC | . | . | . | . | . | / | /
CN(C(=O)COC(=O)CSc1ccc(C(N)=O)cc1[N+](=O)[O-])C1CCS(=O)(=O)C1 (configuration not stated) | . | . | . | . | . | / | /
Cc1oc(-c2ccc(-c3ccccc3)cc2)nc1CN1CCN(CC(=O)N(C)C)CC1 | . | . | . | . | . | / | /
COC(=O)c1c(SCC(=O)Nc2ccc(C)c(C)c2)nc(=O)[nH]c1C | . | . | . | . | . | / | /
O=C(Nc1nc2ccc(S(=O)(=O)N3CCCC3)cc2s1)c1ccco1 | -7.6 | . | . | . | . | . | .
Cc1ccccc1C1c2[nH]c3ccccc3c2CCN1CCCn1cccn1 (configuration not stated) | -7.7 | . | . | . | . | 93 | 91
CCCCCN(C(=O)CCC(=O)OCC(=O)N1CCC(C)CC1)c1c(N)n(CCCC)c(=O)[nH]c1=O | . | . | . | . | . | / | /
COc1ccc(C(=O)c2cnc3ccccc3c2-c2ccccc2)cc1 | -8.6 | . | . | . | . | 86 | 66
C/C(=N\OCC(=O)Nc1ccccc1C(=O)O)c1cccs1 | . | . | . | . | . | / | /
SMILES | RGS4 act | RGS4 inh | MrgX1 antag | MrgX1 ag | MrgX1 PAM | RGS4 act valid | RGS4 act ctr
N#C/C(=C/c1ccc(Br)s1)C(=O)NCCc1c[nH]c2ccccc12 | . | . | . | . | . | / | /
COc1ccc(OCc2nnc(SCC(=O)Nc3nnc(C4CC4)s3)n2C)cc1 | . | . | . | . | . | / | /
COc1cccc(/C=C2\SC(=S)N(CCCC(=O)N(CCO)c3ccccc3)C2=O)c1 | . | . | . | . | . | / | /
O=C(Nc1ccc2c(c1)OCCO2)c1cccc2nc3ccccc3nc12 | -9.3 | . | . | . | . | 86 | 52
CN(C)c1ccc(NC(=O)C2CCCN(S(=O)(=O)c3ccccc3)C2)cc1 (configuration not stated) | . | . | . | . | . | / | /
COC(=O)CSc1nc(SCc2ccccc2Cl)nc2c1CCCC2 | -8 | . | . | . | . | 48 | 84
Cc1cc(C)c(C#N)c(SCC(O)COc2ccc(Br)cc2)n1 (configuration not stated) | -13 | . | . | . | . | 94 | 94
CN1CCN(CC(O)(c2ccc(Cl)cc2)c2ccc(Cl)cc2)CC1 | -10 | . | . | . | . | 92 | 65
CC(C)CNS(=O)(=O)c1ccc(CCC(=O)NCCc2ccccc2)cc1 | . | . | . | . | . | / | /
Cc1ccc(S(=O)(=O)NC(CC(C)C)C(=O)Oc2ccc3c4c(c(=O)oc3c2)CCC4)cc1 (configuration not stated) | -9.4 | . | . | . | . | 92 | 92
c1ccc(Cn2c(-c3ccccc3)c[n+]3c2SCCC3)cc1 | -11 | . | . | . | . | 92 | 89
C=CCN1C(=O)/C(=C2\SC(N3CCOCC3)=NC2=O)c2cc(Br)ccc21 | -8.6 | . | . | . | . | 86 | 63
Cc1ccccc1/C=C/C(=O)N1CCOCC1 | . | . | . | . | . | / | /
Cc1cccc(-n2c(C)cc(/C=C3\NC(=O)NC3=O)c2C)c1 | . | . | . | . | . | / | /
Nc1nc(N2CCN(c3ccc(Cl)cc3)CC2)n[nH]1 | . | . | . | . | . | / | /
Cc1ccc2c(CN3CCN(Cc4ccc5c(c4)OCO5)CC3)cc(=O)oc2c1C | -8.7 | . | . | . | . | . | .
COC(=O)c1ccc(C(=O)Nc2ccc(C(C)C)cc2N)cc1 | . | . | . | . | . | / | /
CC(C)NS(=O)(=O)c1ccc(CCC(=O)N2CCc3ccccc3C2)cc1 | -7.5 | . | . | . | . | . | .
C[N+](C)(C)C[C@H](O)CC(=O)[O-] | . | . | . | . | . | / | /
CCOC(=O)C1CCCN(C(=O)c2cc(-c3ccc(C)cc3)nc3ccccc23)C1 (configuration not stated) | -9.1 | . | . | . | . | 48 | .
O=C(NC1CCCCC1)C(c1ccccc1)N1CCCC1 (configuration not stated) | -8.8 | . | . | . | . | 94 | 64
COc1ccccc1OCCNC(=O)CC(NC(C)=O)c1ccccc1 (configuration not stated) | . | . | . | . | . | / | /
CCOc1ccc(C(=O)n2cc(C(=O)OC)c3ccccc32)cc1 | -8.6 | . | . | . | . | 69 | 84
CC(=O)O[C@@H]1[C@@]2(C)O[C@H]2CC[C@]23O[C@H]2[C@H](OC3=O)C2=C(C)C(=O)O[C@@]21O | . | . | . | . | . | / | /
O=C(NCCCn1ccnc1)c1cc(Cl)cc(Cl)c1 | . | . | . | . | . | / | /

High-throughput results (PubChem)
